Columns and labels:
Adenosine receptor A1 [1] = target: T1, Adenosine receptor A1 (Rattus norvegicus, UniProt P25099); assay: (§1) Displacement of [3H]-DPCPX from A1 receptor in rat whole brain membrane; assay type: cell membranes
T1 sequence (P25099 whole entry): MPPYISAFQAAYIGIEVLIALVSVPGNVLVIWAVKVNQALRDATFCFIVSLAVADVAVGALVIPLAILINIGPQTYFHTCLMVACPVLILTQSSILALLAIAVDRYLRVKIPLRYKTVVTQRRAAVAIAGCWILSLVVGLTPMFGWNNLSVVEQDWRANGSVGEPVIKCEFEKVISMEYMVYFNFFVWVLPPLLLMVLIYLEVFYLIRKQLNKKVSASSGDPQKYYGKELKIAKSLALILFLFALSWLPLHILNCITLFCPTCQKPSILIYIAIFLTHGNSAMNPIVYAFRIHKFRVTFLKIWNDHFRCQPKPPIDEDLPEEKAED
How it was run: (§2)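 Competition binding against [3H]DPCPX (Kd 0.36 nM) on rat whole brain membranes. Nonspecific binding set with 100 µM CPA. Eight test concentrations from 0 to 100 µM. IC50 from a sigmoidal fit of specific binding against log concentration, converted to Ki. Run in triplicate, mean ± SEM. Where no full curve was obtained, percent displacement of radioligand at 100 µM is given.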

[2] = target: T2, Adenosine receptor A1 (Rattus norvegicus) (UniProt P25099); assay: as §1; assay type: cell membranes; parameters: concentration or dose not given beside the values; settings: concentration not given here; how it was run: as §2
T2 sequence (whole entry): T1 sequence (P25099 whole entry)

[3] = target: Adenosine receptor A2a (Rattus norvegicus) (UniProt P30543); assay: (§3) Displacement of [3H]-NECA from A2A receptor in rat striatal membrane in presence of A1 receptor agonist N6-cyclopentyladenosine; assay type: cell membranes; parameters: concentration or dose not given beside the values; settings: Striatum, concentration not given here
Adenosine receptor A2a (Rattus norvegicus), sequence (P30543 whole entry): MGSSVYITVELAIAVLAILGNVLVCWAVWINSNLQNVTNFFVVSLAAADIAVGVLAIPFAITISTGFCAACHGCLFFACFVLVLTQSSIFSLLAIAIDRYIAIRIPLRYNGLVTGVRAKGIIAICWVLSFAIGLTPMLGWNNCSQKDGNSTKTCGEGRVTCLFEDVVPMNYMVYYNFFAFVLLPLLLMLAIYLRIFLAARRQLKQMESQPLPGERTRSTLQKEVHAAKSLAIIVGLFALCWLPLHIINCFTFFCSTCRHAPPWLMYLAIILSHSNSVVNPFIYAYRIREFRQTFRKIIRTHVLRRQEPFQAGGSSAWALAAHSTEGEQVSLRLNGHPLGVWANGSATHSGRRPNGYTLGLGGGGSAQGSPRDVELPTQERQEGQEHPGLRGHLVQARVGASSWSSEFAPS
How it was run: (§4)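 Competition binding against [3H]NECA (Kd 15.3 nM) on rat striatal membranes, with the A1 agonist CPA present to suppress A1 binding. Nonspecific binding set with 100 µM CPA. Eight concentrations from 0 to 100 µM. Ki from the IC50 of a sigmoidal fit, in triplicate, mean ± SEM. Otherwise percent displacement at 100 µM.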

Adenosine receptor A2a = Adenosine receptor A2a (Rattus norvegicus, UniProt P30543); assay: as §3; assay type: cell membranes, Striatum; how it was run: as §4
Adenosine receptor A2a, sequence (P30543 whole entry): as above

[4] = Displacement of [3H]CGS21680 from A2A receptor in bovine striatal membrane; assay type: cell membranes, Bos taurus, Striatum
Adenosine receptor A1 [5] = target: T1, Adenosine receptor A1; assay: Displacement of [3H]-DPCPX from A1 receptor in rat whole brain membrane assessed as effect on GTP shift in presence of 100 uM GTP; assay type: cell membranes
How it was run: (§5)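 GTP shift test on rat whole brain membranes. [3H]DPCPX binding is run without GTP and with 100 µM GTP added. Ki is taken from a sigmoidal competition curve in each condition, in triplicate. The shift is Ki with GTP divided by Ki without GTP.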

[6] = target: T2, Adenosine receptor A1 (Rattus norvegicus); assay: Ratio of Ki for adenosine receptor A1 in rat brain membrane in presence of GTP to Ki for adenosine receptor A1 in rat brain membrane in absence of GTP; assay type: cell membranes; how it was run: as §5
[7] = target: T3, Adenosine receptor A1 (Homo sapiens) (UniProt P30542); assay: Displacement of [3H]-DPCPX from recombinant human A1 receptor expressed in CHOK1 cells at 100 uM measured after 30 mins by liquid scintillation counting method relative to control; assay type: cell-based
T3 sequence (whole entry): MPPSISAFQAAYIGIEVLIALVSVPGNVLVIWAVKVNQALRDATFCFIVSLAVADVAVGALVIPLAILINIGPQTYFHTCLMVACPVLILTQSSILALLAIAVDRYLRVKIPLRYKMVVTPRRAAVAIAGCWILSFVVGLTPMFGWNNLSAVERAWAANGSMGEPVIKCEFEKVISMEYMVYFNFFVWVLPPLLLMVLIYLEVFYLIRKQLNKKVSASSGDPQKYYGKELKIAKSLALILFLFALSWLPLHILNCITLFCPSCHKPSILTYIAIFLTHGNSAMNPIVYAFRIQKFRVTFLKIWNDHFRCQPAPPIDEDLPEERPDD

SMILES | Ki (Adenosine receptor A1 [1]) [µM] | inhibition [2] [%] | inhibition [3] [%] | Ki (Adenosine receptor A2a) [µM] | Ki [4] [µM] | Ki (Adenosine receptor A1 [5]) [µM] | Ratio Ki [6] | inhibition [7] [%]
COc1ccc(-c2cn3ccccc3n2)cc1 | > 100 | 76 | 61 | > 100 | – | – | – | –
Oc1ccc(-c2nc3ccccn3c2NC2CCCCC2)cc1 | 5.53 | – | 27 | > 100 | – | – | – | –
O=C(Nc1nc(-c2ccccc2)nc2nc(-c3ccccc3)cn12)C1CCCC1 | – | – | – | – | 2.5 | – | – | –
CC(=O)Nc1nc(-c2ccccc2)nc2nc(C)cn12 | – | – | – | – | > 10 | – | – | –
c1ccc(-c2nc3ccccn3c2NC2CCCCC2)cc1 | > 100 | 57 | 77 | > 100 | – | – | – | –
FC(F)(F)c1ccc(-c2nc3ccccn3c2NC2CCCCC2)cc1 | > 100 | 76 | 74 | > 100 | – | – | – | –
COc1ccc(-c2nc3ccccn3c2NC2CCCCC2)cc1 | 7.61 | – | 55 | > 100 | – | – | – | –
Cc1ccc(-c2nc3ccccn3c2NC2CCCCC2)cc1 | 2.06 | – | 83 | > 100 | – | 2 | 0.97 | –
Brc1ccc(-c2cn3ccccc3n2)cc1 | > 100 | 86 | 87 | > 100 | – | – | – | –
Nc1c(-c2ccccc2)nc2ccccn12 | > 100 | 52 | 86 | > 100 | – | – | – | –
c1ccn2ccnc2c1 | > 100 | 100 | 75 | > 100 | – | – | – | –
O=[N+]([O-])c1ccc(-c2nc3ccccn3c2NC2CCCCC2)cc1 | > 100 | 99 | 69 | > 100 | – | – | – | –
c1ccc(-c2cn3ccccc3n2)cc1 | > 100 | 49 | 52 | > 100 | – | – | – | –
c1ccc(CNc2c(-c3ccccc3)nc3ccccn23)cc1 | – | – | – | – | – | – | – | 89
Oc1ccc(-c2cn3ccccc3n2)cc1 | > 100 | 47 | 85 | > 100 | – | – | – | –
Clc1ccc(-c2nc3ccccn3c2NC2CCCCC2)cc1 | > 100 | 61 | 64 | > 100 | – | – | – | –
Fc1ccc(-c2nc3ccccn3c2NC2CCCCC2)cc1 | > 100 | 63 | 90 | > 100 | – | – | – | –
CC(=O)CNc1nc(-c2ccccc2)nc2nc(C)cn12 | – | – | – | – | > 10 | – | – | –
Brc1ccc(-c2nc3ccccn3c2NC2CCCCC2)cc1 | 3.9 | – | 54 | > 100 | – | – | – | –
